Measurements as given in ChEMBL document CHEMBL1147096, “Activities of DL-alpha-difluoromethylarginine and polyamine analogues against Cryptosporidium parvum infection in a T-cell receptor alpha-deficient mouse model” (2007).
Activity calls are given as the source filed them. No cut-off for these calls is given here.

Tests used:
[1] = test system: Mus musculus; assay: Activity of intestinal epithelial SSAT in Swiss-Webster mouse at […], ip after 96 hrs; format: functional
How it was run: (§1)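 Intestinal homogenates came from Swiss-Webster mice given CGC-11157 once daily (20 mg/kg p.o. or 2 mg/kg i.p.) and killed at 48, 72 or 96 h. SSAT was measured as [1-14C]acetyl-CoA incorporation into monoacetylspermine in Bicine (pH 8.0), with 16.5 μM labeled plus 1 mM acetyl-CoA, 2 mM spermine and 100 μg protein, 60 min at 37°C. Products were bound on cellulose phosphate discs and counted. Results are in nmol/min/mg protein ± SD.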

[2] = test system: Mus musculus; assay: Activity of intestinal epithelial SSAT in Swiss-Webster mouse at […], ip after 72 hrs; format: functional; how it was run: as §1
[3] = test system: Mus musculus; assay: Ratio of intestinal epithelial ODC activity to SSAT activity in Swiss-Webster mouse at 2 mg, po after 48 hrs; format: functional
How it was run: (§2)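 The ratio was calculated from ODC (14CO2 release from [14C]ornithine) and SSAT (acetylation of spermine by [14C]acetyl-CoA) specific activities. Both were measured in intestinal homogenates from Swiss-Webster mice dosed once daily with CGC-11157 p.o. or i.p. and sampled at 48, 72 or 96 h.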

[4] = test system: Cryptosporidium parvum; assay: Anticryptosporidial activity against Cryptosporidium parvum infected TCR alpha deficient-mouse assessed as prevention of oocyst shedding at 20 mg/kg/day after 7 days; format: functional
How it was run: (§3)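 Seven-day-old TCR-α-deficient mice were gavaged with 2 × 10^4 oocysts, and infection was confirmed in feces one week later. Treatment ran for 7 days: 20 or 134 mg/kg once daily, or 16 mg/kg twice daily. Controls received PBS. Seven days after treatment, fecal smears were stained with carbol fuchsin and scored for oocysts (×400). Ileal and cecal H&E sections were scored 0–2. Shedding was compared by Fisher's exact test.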

[5] = test system: Mus musculus; assay: Ratio of intestinal epithelial ODC activity to SSAT activity in Swiss-Webster mouse at 2 mg, po after 72 hrs; format: functional; how it was run: as §2
[6] = test system: Mus musculus; assay: Activity of intestinal epithelial ODC in Swiss-Webster mouse at 0.2 mg, ip after 72 hrs; format: functional
How it was run: (§4)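 Swiss-Webster mice were dosed with CGC-11157 once daily at 20 mg/kg p.o. by feeding needle or 2 mg/kg i.p. They were killed at 48, 72 or 96 h. Intestines were washed in PBS (pH 6.7) and homogenized on ice in 40 mM Tris-HCl (pH 6.7). ODC was measured as 14CO2 trapped from L-[14C]ornithine in 0.2 M acetate (pH 6.5), 60 μM pyridoxal phosphate, 3 mg/ml BSA and 125 μg protein, 30 min at 37°C. Results are in nmol/min/mg protein ± SD.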

[7] = test system: Mus musculus; assay: Ratio of intestinal epithelial ODC activity to SSAT activity in Swiss-Webster mouse at 0.2 mg, ip after 96 hrs; format: functional; how it was run: as §2
[8] = test system: Mus musculus; assay: Ratio of intestinal epithelial ODC activity to SSAT activity in Swiss-Webster mouse at 0.2 mg, ip after 72 hrs; format: functional; how it was run: as §2
[9] = test system: Mus musculus; assay: Ratio of intestinal epithelial ODC activity to SSAT activity in Swiss-Webster mouse at 2 mg, po after 96 hrs; format: functional; how it was run: as §2
[10] = test system: Mus musculus; assay: Activity of intestinal epithelial ODC in Swiss-Webster mouse at […], ip after 96 hrs; format: functional; how it was run: as §4
[11] = test system: Cryptosporidium parvum; assay: Anticryptosporidial activity against Cryptosporidium parvum infected TCR alpha deficient-mouse assessed as prevention of oocyst shedding at 16 mg/kg twice a day after 7 days; format: functional; how it was run: as §3
[12] = test system: Mus musculus; assay: Ratio of intestinal epithelial ODC activity to SSAT activity in Swiss-Webster mouse at 0.2 mg, ip after 48 hrs; format: functional; how it was run: as §2
[13] = test system: Mus musculus; assay: Activity of intestinal epithelial SSAT in Swiss-Webster mouse at 0.2 mg, ip after 48 hrs; format: functional; how it was run: as §1
[14] = test system: Mus musculus; assay: Activity of intestinal epithelial ODC in Swiss-Webster mouse at 0.2 mg, ip after 48 hrs; format: functional; how it was run: as §4
[15] = test system: Cryptosporidium parvum; assay: Prevention of Cryptosporidium parvum infection in TCR alpha deficient-mouse pretreated with 20 mg/kgday, po for 2 days prior to oocyst infection and continued for 5 days; format: functional; details: dose 20 mg/kg
How it was run: (§5)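 Suckling TCR-α-deficient mice (6–8 per group) were treated once daily for 2 days, challenged with 2 × 10^4 oocysts, and treated for 5 more days at the same dose (20 or 50 mg/kg). Controls received PBS. Fecal oocyst shedding was checked 10 days after treatment by carbol fuchsin smear. Ileal and cecal H&E sections were scored 0–2 and analyzed by Fisher's exact test and ANOVA.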

[16] = test system: Cryptosporidium parvum; assay: Effect on infection of HCT8 cells by Cryptosporidium parvum […] isolated from mouse treated with 134 mg/kg/day for 7 days assessed as viability of […]; format: functional, organism-based
How it was run: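 Oocysts were recovered from TCR-α-deficient mice that had been infected, then treated with 134 mg/kg once daily for 7 days. Viability was judged by whether the oocysts could establish infection in an HCT-8 cell monolayer in vitro.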

[17] = test system: Cryptosporidium parvum; assay: Anticryptosporidial activity against Cryptosporidium parvum infected TCR alpha deficient-mouse assessed as prevention of oocyst shedding at 134 mg/kg/day after 7 days; format: functional; how it was run: as §3
[18] = test system: Cryptosporidium parvum; assay: Prevention of Cryptosporidium parvum infection in TCR alpha deficient-mouse pretreated with 50 mg/kg/day, po for 2 days prior to oocyst infection and continued for 5 days; format: functional, organism-based; how it was run: as §5

SMILES: CCNCCCCNCCCCNCCCCNC/C=C\CNCCCCNCCCCNCCCCNCC
- Activity [1]: 0.04 nmol/mg/min
- Activity [2]: 0.034 nmol/mg/min
- Ratio [3]: 0.99
- Activity [4]: 50%
- Ratio [5]: 1.55
- Activity [6]: 0.034 nmol/mg/min
- Ratio [7]: 4
- Ratio [8]: 1
- Ratio [9]: 2.9
- Activity [10]: 0.16 nmol/mg/min
- Activity [11]: 50%
- Ratio [12]: 0.97
- Activity [13]: 0.081 nmol/mg/min
- Activity [14]: 0.079 nmol/mg/min
- Activity [15]: 50%

SMILES: CCNCCCCNCCCCNCCCCNCCCCNC/C=C/CNCCCCNCCCCNCCCCNCCCCNCC
- Activity [16]: inactive

SMILES: NCCCC(N)(C(=O)O)C(F)F (racemic) [EFLORNITHINE]
- Activity [4]: 33%

SMILES: CCNCCCNC/C=C\CNCCCNCC
- Activity [17]: Toxic
- Activity [18]: Active
